PMC3398233 (Chemical Research in Toxicology, 2012)
In brackets after ≈: the same amount, converted by molar mass. Several values for one entry are separate records, joined by “and”; a condition that tells them apart may be missing. Equal entries are not always repeated.

Assays:
PCE [1] = assay: DEHP hydrolysis to MEHP by PCE; format: in vitro ADME, porcine; conditions: 127 vs 1.08 pmol min^-1 mg protein^-1
PCE [2] = conditions: DEHP 50 μM; cited from earlier work
[3] = test system: hepatic porcine carboxylesterase; assay: Metabolism in purified hepatic porcine carboxylesterase; format: in vitro ADME; conditions: Michaelis-Menten model, 10-min incubations
[4] = cited from earlier work
[5] = TBB/TBPH metabolism in human liver microsomes; format: in vitro ADME
[6] = Solubility limit of TBB in incubation buffer; format: physicochemical; conditions: potassium phosphate buffer, pH 7.4
How it was run: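 Practical upper limit judged from kinetics incubations in 100 mM potassium phosphate (pH 7.4), glass tubes, shaking at 37°C, 10 min, nine concentrations 0.0078–31.1 μM. Dosing concentrations checked by LC/MS/MS (negative APCI, C18 column, isocratic 98% methanol). Limit taken as the highest concentration without unacceptably high variability in measured substrate concentration.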

[7] = test system: fathead minnows (Pimephales promelas); conditions: dietary exposure to commercial mixture containing TBB and TBPH; cited from earlier work
Phase II metabolism [8] = format: in vitro ADME, human; conditions: HLM; for Phase II metabolites detected (glucuronidation): 2 mM UDPGA, alamethicin, MgCl2, 90 min; for loss of parent compound during Phase II incubation: glucuronidation cofactors, 90 min
Phase II metabolism [9] = format: in vitro ADME, human; conditions: cytosol, 90 min; for Phase II metabolites detected (sulfation, glutathione conjugation): PAPS or reduced glutathione; for loss of parent compound during Phase II incubation: sulfation / glutathione cofactors

For `CCCCC(CC)COC(=O)c1ccccc1C(=O)OCC(CC)CCCC` (stereo not drawn) [DEHP, bis(2-ethylhexyl) phthalate], the “DEHP hydrolysis rate relative to TBPH hydrolysis rate in PCE” value (PCE [1]) is listed as “approximately 100 times” and the “MEHP formation rate from DEHP in PCE” value (PCE [2]) is listed as 127 pmol min^-1 mg protein^-1.
For `CCCCC(CC)COC(=O)c1cc(Br)c(Br)c(Br)c1Br` (stereo not drawn) [TBB, 2-ethylhexyl-2,3,4,5-tetrabromobenzoate], the “Vmax for TBBA formation in PCE” value [3] is given as 24.4 ± 2.6 nmol min^-1 mg protein^-1, the Km ([3]; read-out: Km for TBBA formation in PCE) is given as 9.3 µM and ~10 µM and the “estimated log KOW” value [4] is given as 8.8. The “decrease of TBB during incubation (amount)” value ([5]; 60-min incubation, HLM 40 μg protein mL^-1, TBB 27.1 ± 1.3 μM) was about 2.9 nmol, the “reduction in the concentration of TBB” value ([5]; 60-min incubations with HLM, metabolite identification, GC/MS) was 79.9 ± 4.6% and the “Vmax for TBBA formation in HLM” value ([5]; Michaelis-Menten model, 10-min incubations, 40 μg protein mL^-1, TBB 0.0078–31.1 μM) was 0.644 ± 0.144 nmol min^-1 mg protein^-1. For the same compound, the “effect of NADPH on the formation rate of TBBA” value ([5]; NADPH 0, 0.3, 3.0 and 30 mM, data not shown) was “did not significantly affect”, the Km at 10 min ([5]; both, human, pH 7.4, Km for TBBA formation in HLM, Michaelis-Menten model, 10-min incubations, 40 μg protein mL^-1, TBB 0.0078–31.1 μM) was 11.1 ± 3.9 µM and the Km ([5]; read-out: Km for TBBA formation in HLM, Michaelis-Menten model, 10-min incubations, 40 μg protein mL^-1, TBB 0.0078–31.1 μM) was about 10 µM. For the same compound, the solubility [6] was about 30 µM (≈ 16.5 µg/mL) and the “metabolism in fathead minnows” value [7] was “metabolized to form unidentified brominated metabolites”.
With `O=C(O)c1cc(Br)c(Br)c(Br)c1Br` [TBBA, 2,3,4,5-tetrabromobenzoic acid] the “Phase II metabolites detected (glucuronidation)” value (Phase II metabolism [8]) was “no Phase II metabolites were detected”, the “loss of parent compound during Phase II incubation” value (shortened to “loss”) (Phase II metabolism [8]) was “no significant losses” and the “Phase II metabolites detected (sulfation, glutathione conjugation)” value (Phase II metabolism [9]) was “no Phase II metabolites were detected”. For the same compound, the “loss” value (Phase II metabolism [9]) was “no significant losses”.
For `CCCCC(CC)COC(=O)c1c(Br)c(Br)c(Br)c(Br)c1C(=O)O` (stereo not drawn) [TBMEHP, mono(2-ethylhexyl) 2,3,4,5-tetrabromophthalate], the “Phase II metabolites detected (glucuronidation)” value (Phase II metabolism [8]) was “no Phase II metabolites were detected”, the “loss” value (Phase II metabolism [8]) was “no significant losses” and the “Phase II metabolites detected (sulfation, glutathione conjugation)” value (Phase II metabolism [9]) was “no Phase II metabolites were detected”. For the same compound, the “loss” value (Phase II metabolism [9]) was “no significant losses”.
